RBBP9 inh – human RBBP9 inhibitors, primary screen, biochemical, fluorescence polarization, FP-Rh probe, HTS. recombinant RBBP9. inhibition, % at 7.94 µM. 220,000 tested, 0.2% active. Serine hydrolase RBBP9 (Homo sapiens), O75884;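 active means inhibition above the campaign mean of all tested compounds plus 3 SD, cut at about 14% in these data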;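 further: plate controls were DMSO wells with RBBP9 for no effect and wells lacking RBBP9 protein for full effect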
Target sequence (O75884 whole entry, looked up): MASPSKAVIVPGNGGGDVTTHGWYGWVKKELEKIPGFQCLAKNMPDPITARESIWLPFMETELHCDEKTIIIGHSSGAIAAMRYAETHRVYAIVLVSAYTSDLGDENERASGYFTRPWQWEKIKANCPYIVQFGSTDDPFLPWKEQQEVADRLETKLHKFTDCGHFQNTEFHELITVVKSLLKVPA
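Material: RBBP9 protein. Amount: RBBP9 at 2.5 µM in dispensed solution, before mixing. Schedule: 30 min then 45 min, 25 °C. Medium: Tris buffer pH 8.0, NaCl, Pluronic. Measured by: fluorescence polarization. Measure: percent inhibition from mP, scaled between DMSO and no-protein wells. Replication: one well per compound.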
Hsp70 activator – Hsp70 transcriptional activators, primary screen, cell-based, HeLa, Hsp70 promoter luciferase, luminescence, 10 µM; 200,000 tested, 0.04% active; activation, % at 10 µM; HeLa Hsp70 promoter luciferase reporter; scaled: vehicle 0, proteasome-inhibitor control 100%;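 active means activation above the mean across all tested compounds plus 3 SD, cutoff set per campaign, cut at about 5.5% in these data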;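 further: 100% = MG132 at 30 µM as the positive control and 0% = DMSO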
PP1 counter – PP1-alpha phosphatase inhibitors, primary screen, counter-screen for PP5 inhibitor project, biochemical, fluorescence, OMFP substrate, single point | Serine/threonine-protein phosphatase PP1-alpha catalytic subunit (Homo sapiens), P62136 | purified PP1alpha | inhibition, % at 6.7 µM | 320,000 tested, 0.9% active;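 active means inhibition above the mean inhibition of all tested compounds plus 3 SD, computed separately for each screening campaign, cut at about 15% in these data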
Target sequence (P62136 whole entry, looked up): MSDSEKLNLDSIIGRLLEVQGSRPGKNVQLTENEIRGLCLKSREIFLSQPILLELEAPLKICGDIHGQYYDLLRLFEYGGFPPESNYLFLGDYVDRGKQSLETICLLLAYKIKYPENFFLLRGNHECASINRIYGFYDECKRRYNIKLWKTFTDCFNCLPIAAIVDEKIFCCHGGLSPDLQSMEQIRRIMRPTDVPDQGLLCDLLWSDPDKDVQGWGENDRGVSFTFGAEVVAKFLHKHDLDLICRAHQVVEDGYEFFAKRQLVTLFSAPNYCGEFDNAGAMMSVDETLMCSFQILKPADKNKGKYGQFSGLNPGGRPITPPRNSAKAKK
PKD1 kinase inh – inhibitors of human PKD1 kinase, biochemical, fluorescence polarization. Serine/threonine-protein kinase D1 (Homo sapiens), Q15139. PKD1 kinase fluorescence polarization assay. inhibition, % (concentration not given with the values). 200,000 tested, 0.056% active. AID 797, 2007; in the data active means inhibition above about 50%
p97 inhibitor – inhibitors of human p97 ATPase, primary screen, biochemical. AID 1481, 2009. 220,000 tested, 0.42% active. inhibition, % at 8 µM. recombinant p97 ATPase, Kinase-Glo ATP luminescence, 3 h. Transitional endoplasmic reticulum ATPase (Homo sapiens), P55072; in the data active means inhibition above about 15%;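 further: 0% = DMSO vehicle and 100% = wells lacking enzyme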
PP5 inh – PP5 phosphatase inhibitors, primary screen, biochemical, fluorescence. purified PP5c, OMFP substrate fluorescence. 320,000 tested, 0.18% active. inhibition, % at 6.7 µM. AID 1987, 2009. Serine/threonine-protein phosphatase 5 (Homo sapiens), P53041;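 active means inhibition above the campaign's mean inhibition across all tested compounds plus 3 SD, cut at about 9.5% in these data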;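 further: 0% = DMSO only and 100% = 100 µM cantharidin control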
PKD FP artifact – fluorescence polarization interference in PKD1 assay, artefact control for PKD1 inhibitor project, biochemical, 140K library; PKD1 FP assay interference counter-screen; shares compounds with PKD1 kinase inh; AID 1315, 2008; inhibition, % at 10 µM; 85 tested, under 10 active; call rule not given here
Hsp70 act DR – Hsp70 transcriptional activators, dose response, cell-based, HeLa, Hsp70 promoter luciferase, luminescence, triplicate | shares compounds with Hsp70 activator | HeLa hsp70.1pr-luc reporter | calls only at 99 µM | 70 tested, 10% active | AID 1252, 2008;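 active means over 50% activation at some tested dose; inactive means under 50% activation at every tested dose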
PP1 confirm – PP1 phosphatase inhibitors, confirmation, biochemical, fluorescence, OMFP substrate, triplicate; inhibition, % at 6.7 µM; purified PP1alpha; shares compounds with PP1 counter; 1,900 tested, 52% active;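 active means mean PP1 inhibition above a set limit taken from the earlier primary screen, cut at about 15% in these data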
PP5 inh counter – PP5 phosphatase inhibition by PP1 hits, confirmation, counter-screen for PP1 inhibitor project, biochemical, fluorescence, triplicate; shares compounds with PP1 counter; purified PP5c, OMFP fluorescence; inhibition, % at 6.7 µM; 1,900 tested, 4% active;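 active means mean PP5 inhibition over triplicate wells above about 9.5% taken from the earlier PP1 screen, limit read from the data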
Active calls of the source: *; i = inactive; / = no result given; + = active, no number. The list is not random: actives were taken first. Their share in the collection is about 1.5%.

SMILES	RBBP9 inh	Hsp70 activator	PP1 counter	PKD1 kinase inh	p97 inhibitor	PP5 inh	Hsp70 act DR	others
CSc1nc(-c2ccc(Cl)cc2)c(C#N)c(=O)[nH]1	-8	0	2	-3	4	1	/
COc1ccc(C(=O)C2CCN(CC(=O)NCc3ccccc3)CC2)cc1	/	/	2	/	/	2	/
Cc1ccccc1OCCC(=O)OCC(=O)NCCc1ccccc1	/	/	-4	/	/	1	/
CCC(=O)N1CCN(c2ccc(NC(=O)c3ccc([N+](=O)[O-])o3)cc2Cl)CC1	4	43*	/	-9	0	/	i
COc1cccc(/C=N/NC(=S)Nc2cccc(S(=O)(=O)N(C)C)c2)c1	-12	/	-1	/	-4	6	/
O=Cc1s/c(=N\S(=O)(=O)c2ccccc2)n(CCCCl)c1Cl	-7	11*	/	-1	4	/	i
C=CCSc1nccc(-c2nn(-c3ccc(C)cc3)ccc2=O)n1	0	17*	0	-2	-4	2	i
CCCCS(=O)(=O)/C=C\C=C/S(=O)(=O)CCCC	5	56*	0	-5	9	4	i
CCCOc1c(Br)cc(C(=O)NCC)cc1OC	2	6.0*	-2	-14	-1	1	i
COc1ccc(C(CNC(=O)c2cc3ccccc3o2)N2CCCCC2)cc1 (stereo unspecified)	-7	9.3*	-3	3	1	3	i
COC(=O)c1cc2occc2n1Cc1nc(-c2ccc(Cl)cc2)oc1C	-3	0	-8	-10	-2	0	/
Cc1ccc(NS(=O)(=O)c2ccc(C(=O)N3CC(C)CC(C)C3)cc2)cc1 (stereo unspecified)	/	/	0	/	/	2	/
CC(C)Sc1nnc(-c2ccc(S(=O)(=O)N3CCOCC3)cc2)n1C	/	/	-2	/	/	2	/
Cc1ccccc1C(=O)Nc1nnc(CC(=O)N/N=C/c2ccco2)s1	1	/	-5	/	1	0	/
CC12CCC(=O)N1C(C(=O)NCc1ccccc1Cl)CS2 (stereo unspecified)	/	/	-4	/	/	-2	/
COc1ccc(C(c2c(O)ccc3ccccc23)N2CCOCC2)c(OC)c1 (stereo unspecified)	-36	6.4*	0	-2	2	7	i
COCCN(C(=O)c1snc(C(N)=O)c1N)C(C(=O)NC1CCCCC1)c1ccc(OC)c(OC)c1 (stereo unspecified)	/	/	-6	/	/	-1	/
c1ccc(C(c2ccccn2)c2ccccn2)cc1	-8	0	-3	4	4	3	/
CC1Cc2ccccc2N1C(=O)CSc1nnc(-c2ccc(S(=O)(=O)N3CCOCC3)cc2)n1C (stereo unspecified)	-5	0	4	-13	4	0	/
Cn1c(=O)[nH]c(=O)c2c1nc([N+](=O)[O-])n2Cc1ccccc1	0	/	1	/	12	4	/
Cc1ccc(-n2c(Cl)c(Cl)nc(Cl)c2=O)cc1	-7	6.4*	-1	4	3	1	i
Cc1ccc(C)c(S(=O)(=O)N2CCCC2CNC(=O)C(=O)NCC2CCCO2)c1 (stereo unspecified)	/	/	-4	/	/	-4	/
Cc1cc(C)nc(SCc2nnc(SCC(=O)Nc3cc(C(F)(F)F)ccc3Cl)o2)n1	-3	5.7*	-2	-18	1	3	i
Cc1cccc(/C=N/NC(=O)c2ccc(NC(=O)c3ccc(F)cc3)cc2)n1	/	/	1	/	/	-3	/
CCOc1ccc(NC(=O)c2ccc(NC(=S)NC3CC3)cc2)cc1	-6	9.4*	-3	-5	1	2	i
SMILES	RBBP9 inh	Hsp70 activator	PP1 counter	PKD1 kinase inh	p97 inhibitor	PP5 inh	Hsp70 act DR	others
Cc1nn(C)c(C)c1NC(=O)c1ccc(S(=O)(=O)N(C)C)cc1	-3	6.6*	-1	-9	5	-1	i
CCC1=NNc2cccc3c(OC)ccc1c23	3	0	33*	99*	6	5	/	PKD FP artifact=-4;PP1 confirm=9;PP5 inh counter=5
Cc1ccc(S(=O)(=O)N2CCN(C(=O)CSc3ncn[nH]3)CC2)c(C)c1	/	/	-2	/	/	0	/
O=C(O)c1cccc(N2C(=O)c3ccc(C(=O)c4cccc([N+](=O)[O-])c4)cc3C2=O)c1	-15	/	-6	/	2	1	/
N#CC1=C(N)SC(N)=C(C#N)C1c1cccc(O)c1	-8	0	-1	-5	9	0	/
COc1ccc(N=Nc2[nH]c3ccc(C)cc3c2O)cc1	-6	5.6*	0	-4	1	2	i
COc1ccc(/C=C/C(=O)c2cc(F)ccc2OC(=O)c2ccccc2OC)cc1OC	-15	9.9*	/	-4	1	/	i
COc1ccc(NC(=O)/C(Cl)=C(/Cl)S(=O)Cc2ccc(Cl)cc2)cn1 (stereo unspecified)	-11	43*	/	-4	20*	/	i
CCOC(=O)C1CCN(c2ccc([N+](=O)[O-])cc2)CC1	-7	5.7*	4	-3	-5	2	i
COc1ccc(-c2nnn(CC(=O)Nc3ccc4c(c3)OCCO4)n2)cc1OC	/	/	-1	/	/	-2	/
O=C(OCn1ncc(Br)c(Br)c1=O)c1ccccc1Cl	-9	17*	4	0	5	1	+
CC1C/C(=C/c2ccccn2)C(=O)/C(=C/c2ccccn2)C1 (stereo unspecified)	-4	314*	2	15	-3	4	+
CC(C(=O)N1CCc2ccccc21)N(C)CC(=O)Nc1ccccc1Cl (stereo unspecified)	/	/	4	/	/	1	/
CC(C)(C)C1C/C(=C/c2ccccn2)C(=O)/C(=C/c2ccccn2)C1 (stereo unspecified)	-6	46*	1	1	0	7	+
N#C/C(=C/c1ccc(N2CCCCCC2)o1)c1ccc(Cl)cc1	-10	6.3*	-1	-6	0	0	i

From PubChem
